Source: ChEMBL document CHEMBL1123456, “A novel class of conformationally restricted heterocyclic muscarinic agonists” (J Med Chem, 1986)

Tests used:
[1] = Dissociation constant (pKa); format: physicochemical
Summary of the method: (§1)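 pKa values measured in water at 25 °C by a previously published method.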

[2] = target: Muscarinic acetylcholine receptor; experiment: Inhibition of binding of radioactive N-propylbenzilycholine mustard ([3H]-PrBCM) to rat brain membranes; format: cell membranes, Membrane
[3] = target: Muscarinic acetylcholine receptor; experiment: In vitro antagonistic activity against peripheral Muscarinic acetylcholine receptor in guinea pig ileum as inhibition of acetylcholine induced muscle contraction; format: functional, tissue-based
Summary of the method: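 Guinea pigs were killed by a blow to the head and exsanguinated. A 30 mm ileum segment was held isotonically in Tyrode solution at 37 °C in an organ bath. IC50 was obtained by log probit analysis.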

[4] = pKa value is determined; format: physicochemical; summary of the method: as §1

Row | pKa [1] | IC50 [2] [µM] | IC50 [3] [µM] | pKa [4] | SMILES
1 | 7.5 | 9.6 |  |  | C=CCOc1noc2c1CNCC2.Cl
2 | 6.6 | 2.4 |  |  | CCOc1noc2c1CN(C)CC2.Cl
3 | 6.6 | 27 |  |  | COc1noc2c1CN(C)CC2.Cl
4 | 7.7 | 14 | > 50 |  | C/C=C/COc1noc2c1CNCC2.Cl
5 | 7.7 | > 50 | 49 |  | CC(C)COc1noc2c1CNCC2.Cl
6 |  | 45 |  | 7.5 | COc1noc2c1CNCC2.Cl
7 | 7 | 15 |  |  | CCN1CCc2onc(OC)c2C1.Cl
8 | 7.5 | 32 | 48 |  | Cl.c1ccc(COc2noc3c2CNCC3)cc1
9 |  | 6 |  | 7.6 | CCOc1noc2c1CNCC2.Cl
10 | 7.5 | 3.5 | 11 |  | CC(C)Oc1noc2c1CNCC2.Cl
11 | 7.6 | 5.8 |  |  | C#CCOc1noc2c1CNCC2.Cl
12 | 7.6 | 13 | 22 |  | C=C(Br)COc1noc2c1CNCC2.Cl
13 | 7.6 | 10 | 35 |  | CCCOc1noc2c1CNCC2.Cl
14 | 7.6 | 15 | > 50 |  | CCCCOc1noc2c1CNCC2.Cl
15 | 7.6 | 5.2 |  |  | CC#CCOc1noc2c1CNCC2.Cl
16 | 6.1 | > 50 | > 50 |  | COc1noc2c1CN(Cc1ccccc1)CC2.Cl

Row | SMILES | pKa [1] | IC50 [2] [µM] | IC50 [3] [µM] | pKa [4]
17 | COC(=O)C1=CCCN(C)C1 [ARECOLINE] | 7.8 |  |  | 
18 | COC(=O)C1=CCCNC1 [NORARECOLINE] | 8.7 | 30 |  | 
